The source of these data is ChEMBL document CHEMBL1142088, “Cumulative effects of several nonenzymatic mechanisms on the resistance of Pseudomonas aeruginosa to aminoglycosides” (2007).

The term MIC denotes the lowest concentration that inhibits growth of the organism. Read a low MIC as a more susceptible organism.

Common to all, as to type: functional
Experiment [1] deals with Pseudomonas aeruginosa. Description: Antibacterial activity against Pseudomonas aeruginosa FE53G with inactivated mexZ and nuoG genes by microdilution method. A general note: Broth dilution looks for growth in wells or tubes with falling amounts of substance.
The subject of experiment [2] is Pseudomonas aeruginosa. Description: Antibacterial activity against Pseudomonas aeruginosa FE53U with inactivated mexZ and galU genes by microdilution method.
The test system of experiment [3] is Pseudomonas aeruginosa. Briefly: Antibacterial activity against Pseudomonas aeruginosa FE10U with inactivated nuoG and galU genes by microdilution method.
Experiment [4] concerns Pseudomonas aeruginosa. Briefly: Antibacterial activity against Pseudomonas aeruginosa FE63 containing inactivated rplY and PA5471 genes by microdilution method.
Experiment [5] concerns Pseudomonas aeruginosa. Description: Antibacterial activity against Pseudomonas aeruginosa FE60 containing inactivated mexXY gene by microdilution method.
Experiment [6] has as its system Pseudomonas aeruginosa. Description: Antibacterial activity against Pseudomonas aeruginosa KJ7106 with inactivated PA5471 gene by microdilution method.
The test system of experiment [7] is Pseudomonas aeruginosa. Briefly: Antibacterial activity against Pseudomonas aeruginosa FE10 with inactivated nuoG gene by microdilution method.
The subject of experiment [8] is Pseudomonas aeruginosa. Description: Antibacterial activity against Pseudomonas aeruginosa FE57 with inactivated rplY gene by microdilution method.
In experiment [9] the test system is Pseudomonas aeruginosa. Briefly: Antibacterial activity against Pseudomonas aeruginosa FE64 containing inactivated rplY and mexXY genes by microdilution method.
Experiment [10] deals with Pseudomonas aeruginosa. Briefly: Antibacterial activity against Pseudomonas aeruginosa FE57 containing inactivated rplY gene with pARAL25 by microdilution method. Summed up:
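MIC for the rplY mutant carrying plasmid-borne rplY under the arabinose-inducible pBAD promoter. Cells grown with 150 μg/ml ticarcillin to keep the plasmid and 0.2% arabinose. Serial twofold dilution with about 10^4 bacteria per spot at 37°C.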

Experiment [11] concerns Pseudomonas aeruginosa. Description: Antibacterial activity against Pseudomonas aeruginosa FE57U with inactivated rplY and galU genes by microdilution method.
For experiment [12], the system named is Pseudomonas aeruginosa. Briefly: Antibacterial activity against Pseudomonas aeruginosa FE53 with inactivated mexZ gene by microdilution method.
Experiment [13] has as its system Pseudomonas aeruginosa. Briefly: Antibacterial activity against Pseudomonas aeruginosa FE57G with inactivated rplY and nuoG genes by microdilution method.
Experiment [14] has as its system Pseudomonas aeruginosa. Briefly: Antibacterial activity against Pseudomonas aeruginosa PAO1 by microdilution method.
The test system of experiment [15] is Pseudomonas aeruginosa. Description: Antibacterial activity against Pseudomonas aeruginosa FE57Z with inactivated rplY and mexZ genes by microdilution method.
For experiment [16], the system named is Pseudomonas aeruginosa. Briefly: Antibacterial activity against Pseudomonas aeruginosa FE49 with inactivated galU gene by microdilution method.
Experiment [17] has as its system Pseudomonas aeruginosa. Briefly: Antibacterial activity against Pseudomonas aeruginosa FE57GU with inactivated rplY, nuoG and galU genes by […].
The test system of experiment [18] is Pseudomonas aeruginosa. Description: Antibacterial activity against Pseudomonas aeruginosa FE57GZ with inactivated rplY, nuoG and mexZ genes […].
Experiment [19] has as its system Pseudomonas aeruginosa. Description: Antibacterial activity against Pseudomonas aeruginosa FE53GU with inactivated mexZ, nuoG and galU genes by […].
In experiment [20] the test system is Pseudomonas aeruginosa. Description: Antibacterial activity against Pseudomonas aeruginosa FE57GUZ with inactivated rplY, nuoG, galU and mexZ genes […].
Experiment [21] concerns Pseudomonas aeruginosa. Description: Antibacterial activity against Pseudomonas aeruginosa FE57UZ with inactivated rplY, galU and mexZ genes […].

Converted amounts (≈) assume the structure as drawn.

On to GENTAMICIN, for which the MIC was found to be 8 µg/mL against Pseudomonas aeruginosa [1]; 8 µg/mL against Pseudomonas aeruginosa [2]; 4 µg/mL in the experiment with Pseudomonas aeruginosa [3]; 0.25 µg/mL against Pseudomonas aeruginosa [4]; 0.125 µg/mL in the experiment with Pseudomonas aeruginosa [5]; 0.125 µg/mL in the experiment on Pseudomonas aeruginosa [6]. For the same compound, the MIC in the experiment with Pseudomonas aeruginosa [7] came to 2 µg/mL; with Pseudomonas aeruginosa [8], 2 µg/mL; against Pseudomonas aeruginosa [9] it was 0.25 µg/mL; against Pseudomonas aeruginosa [10], 1 µg/mL; in the experiment with Pseudomonas aeruginosa [11], 8 µg/mL; in the experiment with Pseudomonas aeruginosa [12], 4 µg/mL. For the same compound, the MIC amounted to 8 µg/mL with Pseudomonas aeruginosa [13], 1 µg/mL against Pseudomonas aeruginosa [14], 8 µg/mL in the experiment on Pseudomonas aeruginosa [15] and 2 µg/mL in the experiment with Pseudomonas aeruginosa [16].

Take `CCN[C@@H]1C[C@H](N)[C@@H](O[C@H]2OC(CN)=CC[C@H]2N)[C@H](O)[C@H]1O[C@H]1OC[C@](C)(O)[C@H](NC)[C@H]1O` [NETILMICIN]: the MIC against Pseudomonas aeruginosa [17] came out at 64 µg/mL (≈ 135 µM); with Pseudomonas aeruginosa [1], 16 µg/mL (≈ 33.6 µM); with Pseudomonas aeruginosa [2], 16 µg/mL (≈ 33.6 µM); against Pseudomonas aeruginosa [3], 8 µg/mL (≈ 16.8 µM); against Pseudomonas aeruginosa [7], 8 µg/mL (≈ 16.8 µM); in the experiment with Pseudomonas aeruginosa [18], 128 µg/mL (≈ 269 µM). The MIC in the experiment with Pseudomonas aeruginosa [19] is 64 µg/mL (≈ 135 µM); against Pseudomonas aeruginosa [8] it was 8 µg/mL (≈ 16.8 µM); in the experiment with Pseudomonas aeruginosa [11] it was 16 µg/mL (≈ 33.6 µM); against Pseudomonas aeruginosa [20], 256 µg/mL (≈ 538 µM); against Pseudomonas aeruginosa [12], 8 µg/mL (≈ 16.8 µM); against Pseudomonas aeruginosa [13], 16 µg/mL (≈ 33.6 µM). For the same compound, the MIC came to 4 µg/mL (≈ 8.41 µM) against Pseudomonas aeruginosa [14], 16 µg/mL (≈ 33.6 µM) against Pseudomonas aeruginosa [15], 8 µg/mL (≈ 16.8 µM) against Pseudomonas aeruginosa [16] and 64 µg/mL (≈ 135 µM) in the experiment with Pseudomonas aeruginosa [21].

Take `NCC[C@H](O)C(=O)N[C@@H]1C[C@H](N)[C@@H](O[C@H]2O[C@H](CN)[C@@H](O)[C@H](O)[C@H]2O)[C@H](O)[C@H]1O[C@H]1O[C@H](CO)[C@@H](O)[C@H](N)[C@H]1O` [AMIKACIN]: the MIC against Pseudomonas aeruginosa [17] was determined as 32 µg/mL (≈ 54.6 µM); against Pseudomonas aeruginosa [1] it was 16 µg/mL (≈ 27.3 µM); against Pseudomonas aeruginosa [2], 16 µg/mL (≈ 27.3 µM); against Pseudomonas aeruginosa [3] it was 8 µg/mL (≈ 13.7 µM); with Pseudomonas aeruginosa [4], 2 µg/mL (≈ 3.42 µM); with Pseudomonas aeruginosa [5] it was 1 µg/mL (≈ 1.71 µM). Moreover, the MIC with Pseudomonas aeruginosa [6] worked out at 1 µg/mL (≈ 1.71 µM); in the experiment with Pseudomonas aeruginosa [7], 8 µg/mL (≈ 13.7 µM); with Pseudomonas aeruginosa [18], 32 µg/mL (≈ 54.6 µM); in the experiment on Pseudomonas aeruginosa [19], 32 µg/mL (≈ 54.6 µM); against Pseudomonas aeruginosa [8], 8 µg/mL (≈ 13.7 µM); in the experiment on Pseudomonas aeruginosa [9], 2 µg/mL (≈ 3.42 µM). For the same compound, the MIC amounted to 4 µg/mL (≈ 6.83 µM) in the experiment on Pseudomonas aeruginosa [10]; 16 µg/mL (≈ 27.3 µM) in the experiment with Pseudomonas aeruginosa [11]; 64 µg/mL (≈ 109 µM) in the experiment on Pseudomonas aeruginosa [20]; 8 µg/mL (≈ 13.7 µM) in the experiment on Pseudomonas aeruginosa [12]; 32 µg/mL (≈ 54.6 µM) in the experiment with Pseudomonas aeruginosa [13]; 4 µg/mL (≈ 6.83 µM) against Pseudomonas aeruginosa [14]. For the same compound, the MIC stood at 16 µg/mL (≈ 27.3 µM) in the experiment with Pseudomonas aeruginosa [15], 8 µg/mL (≈ 13.7 µM) in the experiment with Pseudomonas aeruginosa [16] and 32 µg/mL (≈ 54.6 µM) in the experiment on Pseudomonas aeruginosa [21].

In the case of `NC[C@H]1O[C@H](O[C@H]2[C@H](O)[C@@H](O[C@H]3O[C@H](CO)[C@@H](O)[C@H](N)[C@H]3O)[C@H](N)C[C@@H]2N)[C@H](N)C[C@@H]1O` [TOBRAMYCIN], the MIC in the experiment with Pseudomonas aeruginosa [17] is 4 µg/mL (≈ 8.56 µM); with Pseudomonas aeruginosa [1] it was 2 µg/mL (≈ 4.28 µM); in the experiment with Pseudomonas aeruginosa [2], 2 µg/mL (≈ 4.28 µM); with Pseudomonas aeruginosa [3], 2 µg/mL (≈ 4.28 µM); against Pseudomonas aeruginosa [4] it was 0.5 µg/mL (≈ 1.07 µM); against Pseudomonas aeruginosa [5], 0.25 µg/mL (≈ 0.535 µM). Further, the minimal inhibitory concentration (MIC) in the experiment with Pseudomonas aeruginosa [6] was 0.25 µg/mL (≈ 0.535 µM); against Pseudomonas aeruginosa [7], 1 µg/mL (≈ 2.14 µM); in the experiment with Pseudomonas aeruginosa [18] it was 4 µg/mL (≈ 8.56 µM); in the experiment with Pseudomonas aeruginosa [19] it was 4 µg/mL (≈ 8.56 µM); with Pseudomonas aeruginosa [8], 1 µg/mL (≈ 2.14 µM); against Pseudomonas aeruginosa [9], 0.5 µg/mL (≈ 1.07 µM). Besides, the MIC against Pseudomonas aeruginosa [10] amounted to 0.25 µg/mL (≈ 0.535 µM); against Pseudomonas aeruginosa [11], 2 µg/mL (≈ 4.28 µM); against Pseudomonas aeruginosa [20], 8 µg/mL (≈ 17.1 µM); against Pseudomonas aeruginosa [12], 1 µg/mL (≈ 2.14 µM); against Pseudomonas aeruginosa [13], 2 µg/mL (≈ 4.28 µM); against Pseudomonas aeruginosa [14], 0.5 µg/mL (≈ 1.07 µM). The MIC against Pseudomonas aeruginosa [15] worked out at 2 µg/mL (≈ 4.28 µM); in the experiment on Pseudomonas aeruginosa [16], 1 µg/mL (≈ 2.14 µM); against Pseudomonas aeruginosa [21] it was 4 µg/mL (≈ 8.56 µM).

Consider `NC[C@H]1O[C@H](O[C@H]2[C@H](O)[C@@H](O[C@H]3O[C@H](CO)[C@@H](O)[C@H](N)[C@H]3O)[C@H](N)C[C@@H]2N)[C@H](O)[C@@H](O)[C@@H]1O` [KANAMYCIN], for which the MIC in the experiment on Pseudomonas aeruginosa [17] was found to be 512 µg/mL (≈ 1060 µM); against Pseudomonas aeruginosa [1] it was 256 µg/mL (≈ 528 µM); with Pseudomonas aeruginosa [2] it was 256 µg/mL (≈ 528 µM); in the experiment with Pseudomonas aeruginosa [3] it was 256 µg/mL (≈ 528 µM); with Pseudomonas aeruginosa [7] it was 256 µg/mL (≈ 528 µM); in the experiment with Pseudomonas aeruginosa [18], 1020 µg/mL (≈ 2110 µM). The MIC in the experiment on Pseudomonas aeruginosa [19] came out at 512 µg/mL (≈ 1060 µM); in the experiment with Pseudomonas aeruginosa [8], 256 µg/mL (≈ 528 µM); in the experiment with Pseudomonas aeruginosa [11], 256 µg/mL (≈ 528 µM); with Pseudomonas aeruginosa [20] it was 1020 µg/mL (≈ 2110 µM); with Pseudomonas aeruginosa [12] it was 128 µg/mL (≈ 264 µM); against Pseudomonas aeruginosa [13], 512 µg/mL (≈ 1060 µM). Besides, the MIC in the experiment on Pseudomonas aeruginosa [14] is 64 µg/mL (≈ 132 µM); with Pseudomonas aeruginosa [15], 256 µg/mL (≈ 528 µM); in the experiment with Pseudomonas aeruginosa [16] it was 128 µg/mL (≈ 264 µM); against Pseudomonas aeruginosa [21] it was 512 µg/mL (≈ 1060 µM).

Consider `O=C(O)c1cn(C2CC2)c2cc(N3CCNCC3)c(F)cc2c1=O` [CIPROFLOXACIN], for which the MIC in the experiment on Pseudomonas aeruginosa [1], against Pseudomonas aeruginosa [18], against Pseudomonas aeruginosa [19], against Pseudomonas aeruginosa [20], in the experiment on Pseudomonas aeruginosa [12] and against Pseudomonas aeruginosa [15] was 1 µg/mL (≈ 3.02 µM) in each case. Also, 1 µg/mL (≈ 3.02 µM) was the least that counted as inhibitory in the experiment with Pseudomonas aeruginosa [21] (MIC).

As to `CO/N=C(\C(=O)N[C@@H]1C(=O)N2C(C(=O)[O-])=C(C[N+]3(C)CCCC3)CS[C@H]12)c1csc(N)n1` [CEFEPIME], the MIC against Pseudomonas aeruginosa [17] turned out to be 8 µg/mL (≈ 16.6 µM); in the experiment on Pseudomonas aeruginosa [1], 16 µg/mL (≈ 33.3 µM); in the experiment with Pseudomonas aeruginosa [2], 16 µg/mL (≈ 33.3 µM); against Pseudomonas aeruginosa [3], 4 µg/mL (≈ 8.32 µM); with Pseudomonas aeruginosa [4], 2 µg/mL (≈ 4.16 µM); in the experiment with Pseudomonas aeruginosa [5], 4 µg/mL (≈ 8.32 µM). Further, the minimum inhibitory concentration (MIC) in the experiment with Pseudomonas aeruginosa [6] came to 4 µg/mL (≈ 8.32 µM); with Pseudomonas aeruginosa [7] it was 4 µg/mL (≈ 8.32 µM); with Pseudomonas aeruginosa [18], 16 µg/mL (≈ 33.3 µM); in the experiment on Pseudomonas aeruginosa [19], 16 µg/mL (≈ 33.3 µM); against Pseudomonas aeruginosa [8] it was 4 µg/mL (≈ 8.32 µM); with Pseudomonas aeruginosa [9], 2 µg/mL (≈ 4.16 µM). Also, the minimal inhibitory concentration (MIC) was determined as 4 µg/mL (≈ 8.32 µM) with Pseudomonas aeruginosa [11]; 16 µg/mL (≈ 33.3 µM) against Pseudomonas aeruginosa [20]; 16 µg/mL (≈ 33.3 µM) against Pseudomonas aeruginosa [12]; 4 µg/mL (≈ 8.32 µM) with Pseudomonas aeruginosa [13]; 4 µg/mL (≈ 8.32 µM) with Pseudomonas aeruginosa [14]; 16 µg/mL (≈ 33.3 µM) in the experiment on Pseudomonas aeruginosa [15]. Moreover, the MIC against Pseudomonas aeruginosa [16] was found to be 4 µg/mL (≈ 8.32 µM); with Pseudomonas aeruginosa [21] it was 16 µg/mL (≈ 33.3 µM).
